Here are results for 17 compounds from ChEMBL document CHEMBL4371014, “Novel Allosteric Ligands of γ-Aminobutyric Acid Transporter 1 (GAT1) by MS Based Screening of Pseudostatic Hydrazone Libraries” (J Med Chem, 2018).

The structures appear in SMILES notation.

For experiment [1], the target named is T1, Sodium- and chloride-dependent GABA transporter 1 (Mus musculus, UniProt P31648). In words: Inhibition of NO711 binding to mouse GAT1 expressed in HEK293 cell membranes assessed as residual binding preincubated for 4 hrs followed by NO711 addition and measured after 40 mins by LC-ESI-MS/MS analysis. Put shortly: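 Pseudostatic hydrazone libraries were generated with mouse GAT1 present. Each held eight aldehydes (1.0 µM each) plus hydrazine (200 µM), incubated 4 h. NO711 marker was added directly for a further 40 min. Bound marker was released and quantified by LC-ESI-MS/MS as % remaining specific binding, four replicates (means±SD).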

Experiment [2] has as its target T1, Sodium- and chloride-dependent GABA transporter 1. In words: Inhibition of mouse GAT1 expressed in HEK293 cells assessed as reduction in [3H]GABA uptake preincubated for 25 mins followed by [3H]GABA addition and measured after 4 mins by liquid scintillation counting method. Format: cell-based.
Experiment [3] deals with T2, Sodium- and chloride-dependent GABA transporter 1 (Homo sapiens, UniProt P30531). In words: Inhibition of NO711 binding to human GAT1 expressed in COS cell membranes by LC-ESI-MS/MS analysis.
The target in experiment [4] is T2, Sodium- and chloride-dependent GABA transporter 1. Put plainly: Inhibition of NO711 binding to human GAT1 expressed in COS cell membranes preincubated for 25 mins by LC-ESI-MS/MS analysis.
Another experiment addresses T3, GABA transporter 4 (Mus musculus, UniProt P31650).
T3 sequence (P31650 whole entry): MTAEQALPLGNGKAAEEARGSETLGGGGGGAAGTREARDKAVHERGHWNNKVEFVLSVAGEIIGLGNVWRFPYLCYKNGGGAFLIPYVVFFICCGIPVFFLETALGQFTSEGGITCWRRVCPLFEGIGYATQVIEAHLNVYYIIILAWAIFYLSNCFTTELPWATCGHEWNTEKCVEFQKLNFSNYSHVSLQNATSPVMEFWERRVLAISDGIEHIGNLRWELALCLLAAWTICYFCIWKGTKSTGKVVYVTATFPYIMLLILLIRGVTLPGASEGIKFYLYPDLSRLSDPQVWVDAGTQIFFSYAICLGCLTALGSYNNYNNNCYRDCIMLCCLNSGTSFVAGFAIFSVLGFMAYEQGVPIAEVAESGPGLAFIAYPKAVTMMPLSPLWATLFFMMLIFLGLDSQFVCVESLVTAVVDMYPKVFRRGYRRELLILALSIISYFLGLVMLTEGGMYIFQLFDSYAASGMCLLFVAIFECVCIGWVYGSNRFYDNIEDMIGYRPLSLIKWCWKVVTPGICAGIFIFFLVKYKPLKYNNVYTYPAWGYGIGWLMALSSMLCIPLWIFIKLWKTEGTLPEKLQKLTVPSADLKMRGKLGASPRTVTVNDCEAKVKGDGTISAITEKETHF
In words: Inhibition of mouse GAT4 expressed in HEK293 cells assessed as reduction in [3H]GABA uptake preincubated for 25 mins followed by [3H]GABA addition and measured after 4 mins by liquid scintillation counting method. It counts as cell-based.

T2 sequence (P30531 whole entry): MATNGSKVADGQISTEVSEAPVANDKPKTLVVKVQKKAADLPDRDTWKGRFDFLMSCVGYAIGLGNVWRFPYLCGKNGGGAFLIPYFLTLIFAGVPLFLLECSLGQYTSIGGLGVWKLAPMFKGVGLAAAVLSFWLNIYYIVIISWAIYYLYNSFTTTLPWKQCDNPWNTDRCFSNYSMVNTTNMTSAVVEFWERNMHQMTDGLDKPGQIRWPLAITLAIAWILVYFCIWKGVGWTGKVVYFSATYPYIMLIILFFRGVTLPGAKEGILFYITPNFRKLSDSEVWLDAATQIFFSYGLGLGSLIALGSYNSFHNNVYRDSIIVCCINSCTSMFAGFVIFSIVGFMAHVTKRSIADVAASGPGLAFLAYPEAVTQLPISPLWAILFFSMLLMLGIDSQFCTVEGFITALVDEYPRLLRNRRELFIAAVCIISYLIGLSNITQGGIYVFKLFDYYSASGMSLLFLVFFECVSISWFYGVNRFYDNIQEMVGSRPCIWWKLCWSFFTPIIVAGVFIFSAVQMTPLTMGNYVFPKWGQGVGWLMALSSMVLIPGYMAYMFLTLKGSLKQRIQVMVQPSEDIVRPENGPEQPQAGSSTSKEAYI

On to `O=C(O)[C@H]1CNC[C@@H](CN/N=C/c2ccc(-c3ccc(C(F)(F)F)cc3Cl)o2)C1` (racemic), for which the Ki (as a rule, the dissociation constant of the complex between target and ligand, obtained from inhibition or displacement) in experiment [1] was 0.447 µM. Further, the IC50 (in general, the concentration needed to halve the response being measured) in experiment [2] was 41.7 µM; in experiment [3], 26.9 to 170 µM; in experiment [4], 30.9 to 135 µM.
As to `O=C(O)[C@H]1CNC[C@@H](CCN/N=C/c2ccc(-c3ccc(C(F)(F)F)cc3Cl)o2)C1` (racemic), the Ki in experiment [1] is 0.617 µM. In addition, the IC50 in experiment [2] was 44.7 µM; at GABA transporter 4 it was 41.7 µM; in experiment [3], 26.9 to 170 µM; in experiment [4], 30.9 to 135 µM.
Regarding `O=C(O)[C@H]1CNC[C@@H](CN/N=C/c2ccc(-c3cccc4ccccc34)o2)C1` (racemic), the Ki in experiment [1] is 0.214 µM. Also, the IC50 was 22.9 µM in experiment [2], 75.9 µM at GABA transporter 4, 26.9 to 170 µM in experiment [3] and 42.7 µM in experiment [4].
With `O=C(O)[C@H]1CNC[C@@H](CN/N=C/c2ccc(-c3ccc(Cl)cc3[N+](=O)[O-])o2)C1` (racemic), the Ki in experiment [1] is 1.48 µM.
Same read-out and setting: with `O=C(O)[C@H]1CNC[C@@H](CN/N=C/c2ccc(-c3ccccc3C(F)(F)F)o2)C1` (racemic) the figure was 2.29 µM; with `O=C(O)[C@H]1CNC[C@@H](CN/N=C/c2ccc(-c3cccc(C(F)(F)F)c3)o2)C1` (racemic), 0.708 µM; with `O=C(O)[C@H]1CNC[C@@H](CN/N=C/c2cnc(-c3ccc4ccccc4c3)nc2)C1` (racemic), 0.933 µM.
Still for that read-out and setting: with `O=C(O)[C@H]1CNC[C@@H](CN/N=C/c2ccc(-c3ccccc3Br)o2)C1` (racemic) the figure was 1.45 µM.
`O=C(O)[C@H]1CNC[C@@H](CCN/N=C/c2ccc(-c3ccc(Cl)cc3Cl)o2)C1` (racemic): the Ki in experiment [1] was 0.479 µM. Also, the IC50 in experiment [2] was 35.5 µM; at GABA transporter 4 it was 15.1 µM; in experiment [3], 26.9 to 170 µM; in experiment [4], 30.9 to 135 µM.
As to `O=C(O)[C@H]1CNC[C@@H](CN/N=C/c2ccc(-c3cc(C(F)(F)F)cc(C(F)(F)F)c3)o2)C1` (racemic), in experiment [1], the Ki is 0.245 µM. Besides, the IC50 in experiment [3] is 26.9 to 170 µM; in experiment [4], 135 µM.
Take `O=C(O)[C@H]1CNC[C@@H](CN/N=C/c2ccc(-c3cc(C(F)(F)F)ccc3Cl)o2)C1` (racemic): the Ki in experiment [1] is 0.468 µM. The IC50 in experiment [2] was 81.3 µM; in experiment [3] it was 26.9 to 170 µM; in experiment [4], 30.9 to 135 µM.
As for `Cc1ccsc1C(=CCCN1CCC[C@@H](C(=O)O)C1)c1sccc1C` [TIAGABINE], in experiment [1], the Ki was 0.0275 µM.
On the same count and under the same terms, with `O=C(O)[C@H]1CNC[C@@H](CN/N=C/c2cccc(Oc3ccccc3)c2)C1` (racemic) the figure was 0.955 µM; with `O=C(O)[C@H]1CNC[C@@H](CN/N=C/c2ccc(-c3ccc(Cl)cc3Cl)o2)C1` (racemic), 0.646 µM.
On the same count and under the same terms, with `O=C(O)[C@H]1CNC[C@@H](CN/N=C/c2ccc(-c3ccc(F)c(C(F)(F)F)c3)o2)C1` (racemic) the figure was 1.26 µM.
Take `O=C(O)[C@H]1CNC[C@@H](CN/N=C/c2ccc(-c3ccccc3Cl)o2)C1` (racemic): the Ki in experiment [1] was 1.23 µM.
The same measure, in the same setting: under `O=C(O)[C@H]1CNC[C@@H](CN/N=C/c2ccc(-c3cccc(Cl)c3)o2)C1` (racemic) stands 1.86 µM.
